Assay outcomes (PubChem BioAssay)
A selection: hits, their analogues and other compounds. The true share with any hit is near 4.6%.
OX1R antag-1 = antagonists of human orexin 1 receptor (OX1R). Orexin/Hypocretin receptor type 1 (Homo sapiens), O43613. OX1R-expressing cells, FRET antagonist read-out. inhibition, % at 6.6 µM. 1.8% of 330,000 active; in the data active = inhibition mostly above about 38%, no sharp cut-off; inactive = mostly below about 40%;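 note: 0% = agonist challenge alone and 100% = reference antagonist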
TAAR1 antag = human TAAR1 antagonists, primary screen, Fluo-8 calcium fluorescence, CHO RD-HGA16 cells; antagonist; inhibition, % at 3 µM; 1.5% of 360,000 active; AID 624466, 2012;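 active = inhibition above a per-plate cutoff, the mean inhibition of test compounds on that plate plus 3 SD, cut at about 49% in these data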;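 note: 0% = DMSO plus EC80 beta-PEA response and 100% = DMSO alone without agonist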
Target sequence (Q96RJ0 whole entry, looked up): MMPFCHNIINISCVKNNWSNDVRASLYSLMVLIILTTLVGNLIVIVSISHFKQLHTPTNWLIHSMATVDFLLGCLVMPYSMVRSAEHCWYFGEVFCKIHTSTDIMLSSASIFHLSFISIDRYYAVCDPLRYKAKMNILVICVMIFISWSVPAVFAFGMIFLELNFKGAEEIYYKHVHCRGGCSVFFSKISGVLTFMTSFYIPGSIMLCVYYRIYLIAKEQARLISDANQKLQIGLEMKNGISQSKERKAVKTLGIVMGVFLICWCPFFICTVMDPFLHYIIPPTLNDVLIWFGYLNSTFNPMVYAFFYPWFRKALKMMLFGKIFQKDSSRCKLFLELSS
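Test system: RD-HGA16 CHO cells with stable hTAAR1 and Gα16 / Probe or stimulus: EC80 β-phenethylamine stimulus / Times: seeding 17-24 h prior, 75-min 37 °C, 30-min RT dye loading / Detection: Fluo-8 calcium-sensitive fluorescence / Read-out basis: % inhibition scaled between DMSO and EC80 PEA controls / Repeats: singlicate, one well per test compound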
TAAR1 agonist = human TAAR1 agonists, primary screen, Fluo-8 calcium fluorescence, CHO RD-HGA16 cells; activation, % at 3 µM; 0.99% of 360,000 active; AID 624467, 2012; vehicle wells 0%, saturating PEA agonist 100%;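 active = activation above the mean activation of all test compounds in the run plus 3 SD, cut at about 38% in these data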
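Assay system – CHO-derived RD-HGA16 cells with stable Gα16 and human TAAR1 · Compound dosing – one-point dosing at 3 µM (nominal) · Incubation – 17-24 h seeding, 75 min 37 °C dye, 30 min RT · Measured by – kinetic Fluo-8 calcium fluorescence · Control set – DMSO vehicle as 0%, PEA at EC100 as 100% · Repeats – single well for each compound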
CHO parental Ca = ATP-evoked calcium signal inhibitors, parental CHO, primary screen, counter-screen for OX1R antagonist project, cell-based, fluorescence, Fluo-8 calcium dye; parental CHO-K1, ATP-induced calcium, Fluo-8 fluorescence; inhibition, % at 5.6 µM; 0.63% of 330,000 active; AID 463079, 2010;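 active = inhibition above that plate's mean sample inhibition plus 3 SD, cut at about 26% in these data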;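 note: 0% = ATP-challenged DMSO wells and 100% = DMSO wells without ATP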
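Test system: untransfected parental CHO cell line. Compound: one dose, 5.6 µM nominal. Detection: intracellular calcium via Fluo-8 no-wash fluorescent dye. Measure: % inhibition. Benchmarks: ATP-challenged DMSO wells low, unchallenged DMSO wells high.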
OX1R antag-2 = OX1R (HCRTR1) antagonists, primary screen, fluorescence, CHO/OX1R cells, Fluo-8 calcium, orexin A; AID 434989, 2010; inhibition, % at 5 µM; Fluo-8 calcium fluorescence; 0.43% of 330,000 active;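 active = inhibition above its plate's threshold, mean inhibition of all tested compounds on the plate plus 3 SD, cut at about 37% in these data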;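 note: 0% = orexin A challenge wells and 100% = SB-334867-A antagonist wells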
GPR7 antag = GPR7 receptor antagonists, primary screen, cell-based, fluorescence, single concentration. AID 1861, 2009. GPR7-expressing cells, fluorescence antagonist assay. 1.1% of 290,000 active. Neuropeptides B/W receptor type 1 (Homo sapiens), P48145. inhibition, % at 4.4 µM; in the data active = inhibition above about 16%, passing the limit was not always enough;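 note: cells stimulated with the agonist NPW; 0% = agonist with vehicle and 100% = vehicle without agonist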
Target sequence (P48145 whole entry, looked up): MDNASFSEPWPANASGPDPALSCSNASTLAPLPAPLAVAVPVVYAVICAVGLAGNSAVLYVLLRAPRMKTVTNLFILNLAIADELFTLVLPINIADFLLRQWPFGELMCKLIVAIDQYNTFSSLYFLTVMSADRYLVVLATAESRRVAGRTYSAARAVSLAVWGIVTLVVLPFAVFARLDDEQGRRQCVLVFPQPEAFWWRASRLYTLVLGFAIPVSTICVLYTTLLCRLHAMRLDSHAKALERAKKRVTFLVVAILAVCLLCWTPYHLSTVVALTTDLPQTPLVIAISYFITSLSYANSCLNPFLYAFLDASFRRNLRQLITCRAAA
GPR7 antag conf = GPR7 receptor antagonists, confirmation, cell-based, fluorescence, single concentration. inhibition, % at 4.4 µM. GPR7-expressing cells, calcium fluorescence antagonist mode. AID 1952, 2009. 52% of 2,400 active. shares compounds with GPR7 antag; in the data active = inhibition above about 24%;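 note: stimulated with the GPR7 agonist NPW; 0% = agonist plus vehicle and 100% = vehicle alone without agonist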
MCHR1 antag = MCHR1 antagonists in cells, counter-screen for GPR7 antagonist project, cell-based, fluorescence, human | MCHR1-expressing cells, fluorescence antagonist assay | inhibition, % at 4.4 µM | shares compounds with GPR7 antag | 62% of 2,400 active; in the data active = inhibition above about 22%;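 note: 0% = vehicle with agonist and 100% = vehicle without agonist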
Numbers without * were called inactive; / = no result shown.

SMILES	OX1R antag-1	TAAR1 antag	TAAR1 agonist	CHO parental Ca	OX1R antag-2	GPR7 antag	GPR7 antag conf	MCHR1 antag
CCc1c(C)nc(SCC(=O)Nc2c(C)n(C)n(-c3ccccc3)c2=O)[nH]c1=O	12.0	0.8	2.2	-4.7	-17.8	-1.6	/	/
O=C(NC1CCCC1)C(c1ccc(F)cc1)N(Cc1ccccc1)C(=O)c1csnn1 (configuration not stated)	15.1	0.3	-3.9	-17.6	-37.0	22.6*	31.8*	21.8*
CC1(CCc2ccc3c(c2)OCO3)NCCc2c1[nH]c1ccccc21 (configuration not stated)	6.2	9.5	49.3*	12.9	-4.0	60.1*	39.4*	44.8*
CC(C)NC(=S)NC(=O)c1ccc(Cl)cc1Cl	3.8	-30.1	5.7	-18.6	-32.2	2.0	/	/
Cc1ccc(S(=O)(=O)N(C)c2ccc(OCC(=O)Nc3ccc(S(C)(=O)=O)cc3)cc2)cc1	/	35.8	13.5	/	/	/	/	/
CNC(=O)c1ccc(NC(=O)C2CCN(S(=O)(=O)c3cccc(C(F)(F)F)c3)CC2)cc1	6.3	12.9	6.1	-2.4	5.8	/	/	/
CCn1c(COc2ccc(C)cc2)nnc1SCC(=O)NCc1ccco1	25.4	7.5	2.8	-32.2	-35.5	24.1*	8.2	-7.0
CN(C)c1ccc(/C=C(\C#N)c2ccccn2)cc1	24.0	12.0	1.8	-10.3	-17.6	30.0*	8.8	47.2*
CCC(C(=O)Nc1cccc(C(F)(F)F)c1)c1ccccc1 (configuration not stated)	42.7	17.4	1.0	-4.3	-3.0	28.3*	8.2	47.4*
Cc1cc([N+](=O)[O-])c(NCCCCCCO)c([N+](=O)[O-])c1	26.4	-5.9	7.5	-9.4	-4.6	7.2	/	/
C/C(=N\NC(=O)CCn1nnc2ccccc21)c1ccco1	6.1	-21.2	2.7	9.2	-3.9	21.3*	-5.6	11.4
Fc1ccc(NC(=S)NCCc2ccccc2)c(F)c1F	10.4	13.0	25.5	-10.5	16.9	28.0*	7.7	55.1*
Cc1ccc2nc(NC(=O)c3ccc(Cl)s3)sc2c1	13.9	-20.6	-0.3	-9.7	-6.3	-9.0	/	/
CNc1ccccc1C(=O)OCC(=O)c1ccc(F)cc1	2.1	16.5	-0.9	-19.9	-27.2	23.5*	7.3	16.3
CCc1cccc(NC(=O)C2CCN(S(=O)(=O)c3c(C)noc3C)CC2)c1	4.6	-1.2	2.3	-13.2	-22.4	-0.1	/	/
CCOC(=O)c1oc2cc(O)cc(C)c2c1C	/	-12.3	-2.2	/	/	/	/	/
O=C(Nc1ccc(F)cc1F)NC1CCN(S(=O)(=O)c2ccc(F)cc2)CC1	4.9	7.0	3.1	-9.4	-6.5	37.0*	18.0	6.1
COc1ccc(NC(=O)C2CCCCC2)cc1S(=O)(=O)N1CCOCC1	10.1	-7.4	1.5	-12.8	-12.3	/	/	/
Cc1ccc(C(=O)NNC(=O)c2cccc(C)c2)cc1	9.5	1.8	4.0	5.0	-5.1	-12.7	/	/
C/C(=N\NC(=O)c1ccncc1)c1ccc(N(C)C)cc1	26.4	0.7	-0.2	5.1	-9.1	-15.3	/	/
C[C@@H](C(=O)Nc1ccc2ccccc2c1)[C@H]1C[C@]1(C)[C@H](NC(=O)OCc1ccccc1)c1ccccc1	12.6	7.7	1.9	-18.8	-52.7	-0.1	/	/
CCN(CC)CCCNc1ccc(-c2nnc(-c3ccc(OCC(C)C)cc3)o2)cn1	17.5	7.6	-0.7	-4.5	-1.8	37.6*	21.8	47.6*
O=C(NCc1cccnc1)c1cc(-c2ccc(Cl)cc2)oc1C(F)(F)F	15.9	-34.1	4.3	-27.4	-25.3	34.0*	24.2*	20.0
Cc1cc(C)cc(N(CC(=O)NC2CCCC2)C(=O)CNC(=O)c2cccs2)c1	15.9	-2.1	5.5	-23.4	-19.6	2.8	/	/
CCOc1cc(S(=O)(=O)N2CCCCC2)ccc1Cl	14.5	2.2	-3.6	-24.0	-31.0	25.3*	-7.8	28.3*
SMILES	OX1R antag-1	TAAR1 antag	TAAR1 agonist	CHO parental Ca	OX1R antag-2	GPR7 antag	GPR7 antag conf	MCHR1 antag
CC(C)Cn1c(-c2ccco2)nc2c(c(=O)c3ccccc3n2C)c1=O	23.0	-4.7	16.2	-20.6	-8.7	-9.6	/	/
O=[N+]([O-])c1ccc(N2CCN(c3ccccc3)CC2)nc1	17.9	7.0	1.8	-5.4	0.5	25.2	/	/
CCCc1cc(=O)[nH]c(SCC(=O)Nc2sc3c(c2C#N)CCC(C)C3)n1 (configuration not stated)	10.8	-29.8	5.2	-16.4	-5.7	-22.6	/	/
O=C(Nc1cccc2ccccc12)c1ccccc1	3.5	-9.5	0.3	-13.6	-4.5	-5.2	/	/
CCOc1ncccc1C(=O)N1CCN(c2cccc(C)c2C)CC1	/	-1.8	18.1	/	/	28.3*	20.1	34.2*
CCOC(=O)c1sc(NC(=O)c2ccco2)c(C#N)c1C	14.6	2.0	12.8	-0.9	7.1	2.7	/	/
COc1ccc(/C=C2\SC(=O)N(CC(=O)Nc3ccc(F)cc3)C2=O)cc1O	16.3	27.8	3.9	0.3	3.3	28.6*	0.5	6.1
O=C(CN1C(=O)C2C3CC(C(Br)C3Br)C2C1=O)N1CCN(Cc2ccccc2)CC1 (configuration not stated)	10.0	-11.9	3.1	-4.2	-11.1	29.4*	40.8*	13.7
CC(C)Cc1ccc(C(C)C(=O)OCC(=O)c2c[nH]c3ccccc23)cc1 (configuration not stated)	5.5	21.9	54.5*	75.1*	38.7*	34.2*	66.9*	78.0*
COc1ccc(C(CCNCc2ccc(N(C)C)cc2)C(C)C)cc1 (configuration not stated)	7.7	1.1	10.5	-9.0	-3.7	23.8*	21.9	49.6*
Clc1ccc(CN2C3=NCCCN3c3ccccc32)cc1Cl	21.6	2.6	5.2	-31.7	-28.6	24.0*	26.1*	27.4*
